“Also recorded” adds a separate entry of the source. Values belong to the compound of their own block, whether it stands above or below them.
Key:
[1] = target: wild-type PDI (Homo sapiens, UniProt P07237); assay: Thermal shift assay, wild-type PDI; assay type: binding; conditions: for stabilization of PDI to thermal denaturation: 100 μM; for increase of melting temperature: recombinant PDI, dose-dependent, up to 100 μM
Method in brief: (§1)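 Purified PDI (wild-type, C53S/C397S or H256A; 0.5 mg/mL in 50 mM Tris, pH 7.0) was mixed with compound in DMSO and ROX dye. Samples were heated from 25 to 99 °C at 1 °C/min. Boltzmann melting temperature was compared with the 5% DMSO control.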

[2] = target: T1, PDI (Homo sapiens, UniProt P07237); assay: PDI reductase assay; assay type: biochemical; conditions: for fold reduction of potency: replacing the nitrile in BAP2 (6) and 32 with a trifluoromethyl group; for PDI inhibitory activity (in words): PDI reductase assay
T1 sequence (P07237 18-508): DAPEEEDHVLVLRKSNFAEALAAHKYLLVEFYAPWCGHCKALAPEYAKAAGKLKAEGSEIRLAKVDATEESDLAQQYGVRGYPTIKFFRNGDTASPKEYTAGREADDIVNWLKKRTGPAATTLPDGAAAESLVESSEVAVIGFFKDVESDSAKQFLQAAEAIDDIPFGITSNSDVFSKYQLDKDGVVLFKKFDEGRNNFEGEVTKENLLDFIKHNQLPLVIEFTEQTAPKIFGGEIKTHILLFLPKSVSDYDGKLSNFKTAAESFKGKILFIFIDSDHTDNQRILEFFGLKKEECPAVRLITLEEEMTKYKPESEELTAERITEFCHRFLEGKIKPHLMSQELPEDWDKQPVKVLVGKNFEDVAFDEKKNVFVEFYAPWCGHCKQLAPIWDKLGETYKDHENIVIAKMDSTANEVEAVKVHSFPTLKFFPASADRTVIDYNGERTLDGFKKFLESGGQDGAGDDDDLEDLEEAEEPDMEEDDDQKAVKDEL
Method in brief: (§2)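 N-terminal His-tagged human PDI was expressed in E. coli BL21(DE3) pLysS with 1 mM IPTG for 4 h at 37 °C. It was purified on Ni-NTA and dialyzed into 100 mM sodium phosphate, 2 mM EDTA, pH 7.0. PDI (0.4 μM) was preincubated 1 h with compound in phosphate/EDTA buffer with 8 μM DTT. DTT (500 μM) and bovine insulin (130 μM) were then added at room temperature. Aggregation was read at 620 nm. Percent activity came from the 0–80 min change, corrected for DTT alone.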

[3] = tested on: D54 cells; assay: Clonogenic survival assay with ionizing radiation; assay type: cell-based; conditions: 1 μM, 0-6 Gy
Method in brief: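 D54 monolayer cells (37 °C, 5% CO2, mycoplasma-tested, STR-authenticated) were irradiated at 0, 1, 2, 4 or 6 Gy and plated immediately at 200, 200, 400, 600 and 1000 cells/well. Test compounds (1 μM), reference inhibitor (0.05 μM) or DMSO were added. After 10–12 days, colonies were stained with 0.1% crystal violet.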

[4] = tested on: MMP9; assay: Western blot of cell lysates, MMP9; assay type: cell-based, human; conditions: U87MG cells, 10 μM (PACMA31 0.25 μM), 48 hours
Method in brief: (§3)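 Treated U87MG cells were lysed by sonication in Tris/NaCl/Triton X-100/SDS buffer (pH 7.4) and spun at 13,500×g, 4 °C, 10 min. Protein was quantified by BCA. 30 μg per lane ran on 10% gels and transferred to PVDF. Primary antibodies were applied overnight at 4 °C. Fluorescent secondaries were imaged.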

[5] = target: C53S/C397S PDI (Homo sapiens, UniProt P07237, C397S/C53S); assay: Thermal shift assay, C53S/C397S PDI; assay type: binding; conditions: 100 μM
Sequence of C53S/C397S PDI (P07237 18-508 C53S/C397S): as the sequence (P07237 18-508) above, with C36S, C380S counted along it
Method in brief: as §1

[6] = target: T2, H256A PDI (Homo sapiens, UniProt P07237, H256A); assay: Thermal shift assay, H256A PDI; assay type: binding; conditions: 100 μM
T2 sequence (P07237 18-508 H256A): as the sequence (P07237 18-508) above, with H239A counted along it
Method in brief: as §1

[7] = target: T2, H256A PDI; assay: PDI reductase assay, H256A mutant PDI; assay type: biochemical; conditions: 10 μM
Method in brief: as §2

[8] = target: T1, PDI; assay: PDI reductase assay after competition with N-acetyl cysteine; assay type: biochemical; conditions: compound 40 μM; 0, 1, 2 or 5 mM NAC
Method in brief: as §2

[9] = tested on: MMP2; assay: Gelatin zymography and Western blot of conditioned media; assay type: cell-based, human; conditions: U87MG cells, 10 μM (PACMA31 0.25 μM), 48 hours
Method in brief: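 U87MG cells (0.5 x 10^6/well) attached overnight and were serum-starved 12 h before treatment. Cleared conditioned media (5 µg protein) ran on 10% SDS-PAGE with 0.1% gelatin. Gels were washed in 2.5% Triton X-100 Tris/CaCl2/ZnCl2 buffer, incubated overnight at 37 °C, then Coomassie R-250 stained and destained. Cleaved MMP2 in media was also assessed by Western blot.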

[10] = tested on: A172 cells; assay: Transwell migration assay; assay type: cell-based, human; conditions: 4 hours
Method in brief: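 Treated A172 cells (1 x 10^5) were seeded into inserts with 8.0 µm PET membranes in serum-free medium. The lower well held DMEM with 10% FBS, and FBS-free wells served as control. After 4 h, cells were Giemsa-stained and 5 fields per well were imaged at 10X.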

[11] = tested on: U87MG cells; assay: Bromouridine RNA sequencing; assay type: cell-based, human; conditions: 10 μM compound 18, U87MG cells, 4 hours
Method in brief: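 U87MG cells exposed to test compound or DMSO for 4 h, with 2 mM bromouridine added for the last 30 min. Total RNA was TRIzol-extracted, and Bru-labelled RNA was captured on anti-BrdU antibody magnetic beads, then sequenced. Reads were mapped to hg19. Genes were filtered to size >300 bp and mean RPKM >0.5, and ranked by transcription fold change versus control for pre-ranked GSEA.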

[12] = tested on: EIF2α; assay: Western blot, phosphorylation of EIF2α; assay type: cell-based, human; conditions: U87MG and A172 cells; 20 μM (PACMA31 1.0 μM), 2 hours
Method in brief: as §3

[13] = target: b’ domain of PDI (Homo sapiens, UniProt P07237); assay: ANS spectral scan; assay type: binding; conditions: 5 μM PDI, 100 μM compound
Sequence of b’ domain of PDI (P07237 18-508): as the sequence (P07237 18-508) above
Method in brief: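 Human PDI was preincubated with 100 μM compound or matching DMSO in TBS at 37 °C for 1 h. ANS was then added, followed by 20 min in the dark at 25 °C. Fluorescence spectrum: Ex 370 nm, Em 400–700 nm.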

[14] = tested on: GRP78; assay: Western blot, GRP78 expression; assay type: cell-based, human; conditions: U87MG cells; 20 μM (PACMA31 1.0 μM), 24 hours
Method in brief: as §3

[15] = tested on: HFF-1 normal human fibroblast cells; assay: MTT assay in normal fibroblasts; assay type: cell-based; conditions: potency in NU04 versus HFF-1 cells
[16] = tested on: GBM cell; assay: Combination with As2O3, GBM cell proliferation; assay type: cell-based

Sequence of wild-type PDI (P07237 18-508): as above

Compound: O=C(/C=C/c1ccc(-c2ccncc2)cc1)c1cccc(O)c1 [Compound 69, (E)-1-(3-Hydroxyphenyl)-3-(4-(pyridin-4-yl)phenyl)prop-2-en-1-one]
stabilization of PDI to thermal denaturation [1]: did not stabilize PDI

Compound: C#CC(=O)N(c1ccc(OC)cc1OC)C(C(=O)NCC(=O)OCC)c1cccs1 (stereo not drawn) [PACMA31, reference compound]
phosphorylation of EIF2α [12]: did not induce phosphorylation of EIF2α | MMP9 expression [4]: decreased | effect on ANS fluorescence [13]: did not hinder dye fluorescence | expression of GRP78 [14]: increase in expression of GRP78 | stabilization of PDI to thermal denaturation [1]: does not stabilize PDI | activity after competition with N-acetyl cysteine (NAC) [8]: significantly abolished | transwell migration ([10]; 30 μM): inhibited migration | MMP2 activity and secretion [9]: inhibit MMP2 activity and secretion

Compound: N#Cc1cccc(/C=C/C(=O)c2ccc(S(N)(=O)=O)cc2)c1 [Compound 13, (E)-4-(3-(3-Cyanophenyl)acryloyl)benzenesulfonamide]
inhibition of GBM cell proliferation in combination with As2O3 [16]: synergistically

Compound: CCN(CC)S(=O)(=O)c1ccc(C(=O)/C=C/c2cccc(C#N)c2)cc1 [Compound 15, (E)-4-(3-(3-Cyanophenyl)acryloyl)-N,N-diethylbenzenesulfonamide]
inhibition of GBM cell proliferation in combination with As2O3 [16]: synergistically

Compound: O=C(/C=C/c1ccccc1O)c1ccccc1O [NC588]
PDI inhibitory activity (in words) [2]: inactive

Compound: C[C@]12CC[C@@H]3c4ccc(O)cc4CC[C@H]3[C@@H]1CC[C@@H]2O [estradiol, reference compound]
stabilization (thermal shift) in the C53S/C397S mutant [5]: but not the C53S/C397S mutant | stabilization of PDI to thermal denaturation [1]: stabilizes PDI to thermal denaturation | increase of melting temperature [1]: more than 1 °C | stabilization (thermal shift) in the H256A mutant [6]: abolished

Compound: CN(C)S(=O)(=O)c1ccc(C(=O)/C=C/c2cccc(C#N)c2)cc1 [Compound 14, (E)-4-(3-(3-Cyanophenyl)acryloyl)-N,N-dimethylbenzenesulfonamide]
inhibition of GBM cell proliferation in combination with As2O3 [16]: synergistically

Second part, led by results:

fold reduction of potency [2]: 2 to 4 fold
Compound: O=C(/C=C/c1ccc(C(F)(F)F)cc1)c1ccc(O)cc1 [Compound 57, (E)-1-(4-Hydroxyphenyl)-3-(4-(trifluoromethyl)phenyl)prop-2-en-1-one]

stabilization (thermal shift) in the C53S/C397S mutant [5]: not abolished | increase of melting temperature [1]: more than 1 °C | stabilization (thermal shift) in the H256A mutant [6]: not abolished | activity against H256A mutant PDI [7]: abolished upon mutation | activity after competition with N-acetyl cysteine (NAC) [8]: unaffected by up to 5 mM NAC
Compound: O=C(/C=C/c1ccc(-c2cccnc2)cc1)c1cccc(O)c1 [Compound 68, (E)-1-(3-Hydroxyphenyl)-3-(4-(pyridin-3-yl)phenyl)prop-2-en-1-one]
synergy with ionizing radiation (IR) [3]: synergized with IR | MMP9 expression [4]: decreased | MMP2 activity and secretion [9]: inhibit MMP2 activity and secretion

stabilization of PDI to thermal denaturation [1]: did not stabilize PDI
Compound: CCCCCN(CCCCC)S(=O)(=O)c1ccc(C(=O)/C=C/c2cccc(C#N)c2)cc1 [Compound 18, (E)-4-(3-(3-Cyanophenyl)acryloyl)-N,N-dipentylbenzenesulfonamide]
MMP9 expression [4]: decreased | transwell migration ([10]; 10 μM): inhibited migration | transwell migration ([10]; 30 μM): inhibited migration | Fold Change in transcription, AKAP5 [11]: −3.4 | Fold Change in transcription, ANKRD36B [11]: −2.8 | Fold Change in transcription, BARD1 [11]: −2.3 | Fold Change in transcription, BBS10 [11]: −2.3 | Fold Change in transcription, CCNA2 [11]: −2.3 | Fold Change in transcription, CHSY3 [11]: −2.6 | Fold Change in transcription, DUT [11]: −2.3 | Fold Change in transcription, FBXO43 [11]: −2.7 | Fold Change in transcription, FPGT [11]: −2.3 | Fold Change in transcription, HIST1H2BC [11]: −2.3 | Fold Change in transcription, KCTD4 [11]: −2.8 | Fold Change in transcription, LYPD6 [11]: −3.1 | Fold Change in transcription, MYBL1 [11]: −2.6 | Fold Change in transcription, SLITRK5 [11]: −3.6 | Fold Change in transcription, ST8SIA4 [11]: −3.1 | Fold Change in transcription, ZNF404 [11]: −2.7

fold decrease in the inhibition of PDI activity ([2]; replacement of the hydroxyl group (6) with bromine): 2 fold
Compound: N#Cc1cccc(/C=C/C(=O)c2ccc(Br)cc2)c1 [Compound 10, (E)-3-(3-(4-Bromophenyl)-3-oxoprop-1-en-1-yl)benzonitrile]

effect on ANS fluorescence [13]: competes with ANS | stabilization (thermal shift) in the C53S/C397S mutant [5]: not abolished | increase of melting temperature [1]: more than 1 °C | stabilization (thermal shift) in the H256A mutant [6]: not abolished
Compound: CCCCCN(CCCCC)S(=O)(=O)c1ccc(C(=O)/C=C/c2cccc(O)c2)cc1 [Compound 59, (E)-4-(3-(3-Hydroxyphenyl)acryloyl)-N,N-dipentylbenzenesulfonamide]
MMP9 expression [4]: decreased | Fold Difference [15]: 3.8 | activity against H256A mutant PDI [7]: active against the H256A mutant; also recorded: not His256-dependent | activity after competition with N-acetyl cysteine (NAC) [8]: abolished by 5 mM NAC, but not by lower concentrations | transwell migration ([10]; 30 μM): inhibited migration

effect on ANS fluorescence [13]: did not hinder dye fluorescence
Compound: N#Cc1cccc(/C=C/C(=O)c2cnccn2)c1 [Compound 29, (E)-3-(3-Oxo-3-(pyrazin-2-yl)prop-1-en-1-yl)benzonitrile]

PDI inhibitory activity (in words) [2]: inactive
Compound: O=C(/C=C/c1ccc(O)cc1)c1ccccc1O [NC587]

effect on ANS fluorescence [13]: did not hinder dye fluorescence
Compound: COc1ccc(C(=O)/C=C/c2cccc(C#N)c2)cc1 [Compound 8, (E)-3-(3-(4-Methoxyphenyl)-3-oxoprop-1-en-1-yl)benzonitrile]

fold reduction of potency [2]: 2 to 4 fold
Compound: O=C(/C=C/c1cccc(C(F)(F)F)c1)c1ccc(O)cc1 [Compound 55, (E)-1-(4-Hydroxyphenyl)-3-(3-(trifluoromethyl)phenyl)prop-2-en-1-one]

PDI inhibitory activity (in words) [2]: inactive
Compound: O=C(/C=C/c1cccc(O)c1)c1ccccc1O [NC589]

stabilization (thermal shift) in the C53S/C397S mutant [5]: not abolished | increase of melting temperature [1]: more than 1 °C | stabilization (thermal shift) in the H256A mutant [6]: not abolished | activity against H256A mutant PDI [7]: abolished upon mutation
Compound: COC(=O)c1cccc(/C=C/C(=O)c2cccc(O)c2)c1 [Compound 46, Methyl-(E)-3-(3-(3-hydroxyphenyl)-3-oxoprop-1-en-1-yl)benzoate]
activity after competition with N-acetyl cysteine (NAC) [8]: abolished by 5 mM NAC, but not by lower concentrations

Reference: paper PMC8276234 (Journal of medicinal chemistry, 2019)
